This passage reports IC50, inhibition and Activity results from ChEMBL document CHEMBL4428055 (J Med Chem, 2016).

In assay [1] the target is T1, Aldo-keto reductase family 1 member C3 (Homo sapiens, UniProt P42330).
T1 sequence (P42330 whole entry): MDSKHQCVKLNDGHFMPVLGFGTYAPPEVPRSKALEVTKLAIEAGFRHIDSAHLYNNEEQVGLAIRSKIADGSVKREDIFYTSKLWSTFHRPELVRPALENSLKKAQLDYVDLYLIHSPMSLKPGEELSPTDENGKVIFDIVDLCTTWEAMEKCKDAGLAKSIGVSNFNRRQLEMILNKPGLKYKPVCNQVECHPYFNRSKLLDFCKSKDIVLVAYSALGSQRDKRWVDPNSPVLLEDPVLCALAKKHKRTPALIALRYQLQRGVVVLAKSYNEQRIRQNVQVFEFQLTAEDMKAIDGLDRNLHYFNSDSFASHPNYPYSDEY
Description: Inhibition of human recombinant AKR1C3 using S-tetralol as substrate assessed as reduction in NADP+-dependent S-tetralol oxidation preincubated for 10 mins followed by protein addition by fluorometric assay.

Assay [2] has as its target T2, Aldo-keto reductase family 1 member C2 (Homo sapiens, UniProt P52895).
T2 sequence (P52895 whole entry): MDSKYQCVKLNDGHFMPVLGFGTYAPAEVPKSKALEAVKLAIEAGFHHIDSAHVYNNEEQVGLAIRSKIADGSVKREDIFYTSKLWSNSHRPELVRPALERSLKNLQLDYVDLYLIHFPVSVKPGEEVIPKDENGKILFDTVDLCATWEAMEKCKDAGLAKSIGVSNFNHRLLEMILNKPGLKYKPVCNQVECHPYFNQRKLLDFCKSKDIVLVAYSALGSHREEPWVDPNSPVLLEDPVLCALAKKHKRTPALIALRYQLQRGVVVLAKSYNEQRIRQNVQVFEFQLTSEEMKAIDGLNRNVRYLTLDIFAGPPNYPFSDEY
Description: Inhibition of human recombinant AKR1C2 using S-tetralol as substrate assessed as reduction in NADP+-dependent S-tetralol oxidation preincubated for 10 mins followed by protein addition by fluorometric assay.

In assay [3] the target is T3, Prostaglandin G/H synthase 1 (Ovis aries) (UniProt P05979).
T3 sequence (whole entry): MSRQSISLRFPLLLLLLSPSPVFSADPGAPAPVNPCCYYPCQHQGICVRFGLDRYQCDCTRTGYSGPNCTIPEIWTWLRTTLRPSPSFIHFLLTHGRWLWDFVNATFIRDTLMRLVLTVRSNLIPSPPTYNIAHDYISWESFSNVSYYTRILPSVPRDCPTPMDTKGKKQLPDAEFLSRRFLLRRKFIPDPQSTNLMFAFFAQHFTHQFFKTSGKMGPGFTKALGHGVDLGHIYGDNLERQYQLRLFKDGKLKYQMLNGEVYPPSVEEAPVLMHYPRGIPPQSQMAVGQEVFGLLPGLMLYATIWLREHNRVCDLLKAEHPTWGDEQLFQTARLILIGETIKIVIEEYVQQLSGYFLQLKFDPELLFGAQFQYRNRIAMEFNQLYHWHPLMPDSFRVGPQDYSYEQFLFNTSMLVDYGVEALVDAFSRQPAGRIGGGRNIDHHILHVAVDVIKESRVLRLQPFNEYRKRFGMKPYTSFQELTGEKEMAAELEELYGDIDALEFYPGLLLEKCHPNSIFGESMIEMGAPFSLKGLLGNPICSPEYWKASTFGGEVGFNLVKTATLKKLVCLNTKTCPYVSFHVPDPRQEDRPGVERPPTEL
As to conditions: 100 uM.

The target in assay [4] is T4, Prostaglandin G/H synthase 2 (Homo sapiens, UniProt P35354).
T4 sequence (P35354 whole entry): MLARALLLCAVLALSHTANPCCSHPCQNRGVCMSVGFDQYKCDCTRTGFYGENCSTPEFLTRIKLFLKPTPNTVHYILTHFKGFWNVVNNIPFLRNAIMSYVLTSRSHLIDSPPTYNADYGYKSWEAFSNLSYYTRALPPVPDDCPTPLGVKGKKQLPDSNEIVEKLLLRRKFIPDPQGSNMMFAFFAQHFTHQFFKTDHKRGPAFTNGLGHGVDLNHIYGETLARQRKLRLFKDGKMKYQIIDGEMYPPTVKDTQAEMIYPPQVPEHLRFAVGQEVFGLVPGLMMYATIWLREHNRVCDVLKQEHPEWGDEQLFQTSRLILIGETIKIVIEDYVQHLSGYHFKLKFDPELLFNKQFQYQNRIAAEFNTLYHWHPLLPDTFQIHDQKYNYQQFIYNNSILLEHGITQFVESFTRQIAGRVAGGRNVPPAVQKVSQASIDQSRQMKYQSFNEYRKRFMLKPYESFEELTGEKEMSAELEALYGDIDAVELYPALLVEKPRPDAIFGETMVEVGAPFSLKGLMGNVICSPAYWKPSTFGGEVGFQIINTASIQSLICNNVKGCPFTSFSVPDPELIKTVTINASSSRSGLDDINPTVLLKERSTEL
Description: Inhibition of COX2 (unknown origin) using arachidonic acid as substrate assessed as […] by measuring TMPD oxidation preincubated for 5 mins followed by substrate/TMPD addition measured for 5 mins by colorimetric assay.

Assay [5] addresses T5, Androgen receptor (Homo sapiens) (UniProt P10275).
T5 sequence (whole entry): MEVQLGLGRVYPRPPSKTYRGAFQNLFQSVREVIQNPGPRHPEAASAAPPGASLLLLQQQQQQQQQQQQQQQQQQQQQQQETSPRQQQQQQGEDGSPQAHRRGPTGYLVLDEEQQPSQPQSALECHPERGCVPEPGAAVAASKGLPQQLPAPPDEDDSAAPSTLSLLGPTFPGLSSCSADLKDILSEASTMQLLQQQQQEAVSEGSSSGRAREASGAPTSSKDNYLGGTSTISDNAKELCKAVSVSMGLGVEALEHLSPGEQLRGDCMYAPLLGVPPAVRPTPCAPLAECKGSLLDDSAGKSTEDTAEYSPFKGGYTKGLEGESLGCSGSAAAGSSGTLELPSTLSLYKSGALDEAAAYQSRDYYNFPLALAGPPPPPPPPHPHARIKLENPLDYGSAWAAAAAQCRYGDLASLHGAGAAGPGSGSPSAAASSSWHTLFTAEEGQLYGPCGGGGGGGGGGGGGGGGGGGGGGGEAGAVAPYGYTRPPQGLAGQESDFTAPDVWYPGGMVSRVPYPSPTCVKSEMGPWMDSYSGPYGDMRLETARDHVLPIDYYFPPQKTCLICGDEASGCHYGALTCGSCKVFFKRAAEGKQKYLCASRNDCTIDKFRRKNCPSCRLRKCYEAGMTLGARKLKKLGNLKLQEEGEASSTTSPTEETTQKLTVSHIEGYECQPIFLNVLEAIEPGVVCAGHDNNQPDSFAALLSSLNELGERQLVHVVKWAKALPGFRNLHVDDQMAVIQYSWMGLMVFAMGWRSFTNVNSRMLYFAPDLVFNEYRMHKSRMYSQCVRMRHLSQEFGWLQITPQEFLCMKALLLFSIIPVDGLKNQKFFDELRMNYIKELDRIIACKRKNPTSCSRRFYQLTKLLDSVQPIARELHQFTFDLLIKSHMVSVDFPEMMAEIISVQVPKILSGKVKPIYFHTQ
Description: Effect on 5alpha-DHT-induced activation of AR (unknown origin) expressed in human HeLa13 cells at 10 uM incubated for 20 hrs by luciferase reporter gene assay. Type of assay: cell-based. In a few lines: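 HeLa13 cells stably carrying AR and an androgen-response-element luciferase reporter were grown 48 h in phenol-red-free medium with 5% charcoal-stripped FBS. They were plated for 6–7 h, then given fresh medium with 5α-DHT (1 nM in methods; increasing concentrations also tested) plus inhibitor. Luciferase was read after 20 h, as fold induction over untreated cells.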
A general note: A reporter such as luciferase makes a cellular process visible.

Assay [6] has as its target T6, Prostaglandin G/H synthase 1 (Ovis aries, UniProt P05979).
T6 sequence (P05979 whole entry): T3 sequence (whole entry)
Description: Inhibition of COX1 in ram seminal vesicles using arachidonic acid as substrate assessed as reduction in […] by measuring TMPD oxidation preincubated for 5 mins followed by substrate/TMPD addition measured for 5 mins by colorimetric assay.

Assay [7] has as its target T7, Prostaglandin G/H synthase 2 (Homo sapiens) (UniProt P35354).
T7 sequence (whole entry): T4 sequence (P35354 whole entry)
Description: Inhibition of COX2 (unknown origin) using arachidonic acid as substrate assessed as reduction in […] by measuring TMPD oxidation at 10 uM preincubated for 5 mins followed by substrate/TMPD addition measured for 5 mins by colorimetric assay.

Structures are written as SMILES. Activity calls are given as the source filed them. The calls are words filed in the database; no cut-off is given here. Bounds are passed on as bounds.

For `CSc1ccc2cc([C@H](C)C(=O)O)ccc2c1`, the half-maximal inhibitory concentration (IC50) (in general, the concentration that gives 50% inhibition) in assay [1] worked out at 0.07 µM; in assay [2] it was 1.35 µM.

Regarding `COc1ccc2cc([C@@H](C)C(=O)O)ccc2c1`, the inhibition (usually the change of the read-out against control, counted positive when it falls) in assay [3] is < 20%. The half-maximal inhibitory concentration (IC50) is > 25 µM in assay [4] (read-out: IC50) and 2.75 µM in assay [2].

Take `CC[C@@H](C(=O)O)c1ccc2cc(OC)ccc2c1`: the half-inhibitory concentration (IC50) result in assay [4] is “Not Active”. Also, the result in assay [5] was inactive.

Regarding `CC[C@H](C(=O)O)c1ccc2cc(OC)ccc2c1`, the concentration for half-maximal inhibition (IC50) in assay [1] was 0.12 µM; in assay [4] it was “Not Active”; in assay [6], 1.93 µM; in assay [2], 1.72 µM.

For `CCC(C(=O)O)c1ccc2cc(OC)ccc2c1` (racemic), the inhibition result in assay [7] is “inactive”. The IC50 in assay [1] worked out at 0.12 µM; in assay [2], 7.6 µM.

For `CCc1ccc2cc(C(C)C(=O)O)ccc2c1` (racemic), the figures for the IC50 in assay [1] and in assay [2] were 0.12 µM and 1.9 µM, respectively.

Turning to `CCC(C(=O)NS(C)(=O)=O)c1ccc2cc(OC)ccc2c1` (racemic), the figures for the IC50 in assay [1] and in assay [2] were 6 µM and 34 µM, respectively.

As to `CCOc1ccc2cc(C(C)C(=O)O)ccc2c1` (racemic), the results for the half-maximal inhibitory concentration (IC50) in assay [1] and in assay [2] were 0.1 µM and 2.4 µM, respectively.

For the compound `CSc1ccc2cc(C(C)C(=O)O)ccc2c1` (racemic), the figures for the half-maximal inhibitory concentration (IC50) in assay [1] and in assay [2] were 0.06 µM and 1.5 µM, respectively.

As for `COc1ccc2cc([C@H](C)C(=O)O)ccc2c1` [NAPROXEN], the 50% inhibitory concentration (IC50) in assay [4] (read-out: IC50) stood at 0.9 µM.
